Published values of several laboratories.
Protocols differ between the studies behind these lines.
ADORA2B: Adenosine receptor A2b (ADORA2B, Homo sapiens, UniProt P29275)
MMP13: Collagenase 3 (MMP13, Homo sapiens, UniProt P45452)
HTR4: 5-hydroxytryptamine receptor 4 (HTR4, Homo sapiens, UniProt Q13639)

CCCCn1c(=O)c2[nH]c(C34CC5CC(CC3C5)C4)nc2n(CCCO)c1=O  Ki (ADORA2B; ligand displacement; radioligand; cell membranes): 0.0486 µM
Oc1nc(SCc2ccc(Cl)cc2)nc2c1CCC2  Ki (MMP13; enzyme activity; inhibitor): 3.3 µM
C[C@]12CCC(=O)C=C1CC[C@@H]1[C@@H]2[C@@H](O)C[C@@]2(C)[C@H]1CC[C@]2(O)C(=O)CO  Ki (G-protein coupled estrogen receptor 1 (GPER1, Homo sapiens, UniProt Q99527); ligand displacement; radioligand): 4.4 µM
COC(=O)c1ccc(CSc2nc3c(c(=O)[nH]2)CCC3)cc1  Ki (MMP13; enzyme activity; inhibitor): 1.5 µM
Nc1ncnc2c1ncn2[C@@H]1O[C@H](COP(=O)(O)OP(=O)(O)O)[C@@H](O)[C@H]1O  Ki (nod (Drosophila melanogaster, UniProt P18105); enzyme activity; inhibitor): ~2 µM
CCCCCCCCCCCCCC#CC(=O)O  Ki (Fatty acid synthase (Plasmodium falciparum, UniProt Q965D7); enzyme activity; inhibitor): 4.75 µM
OC[C@@]12C[C@@H]1[C@@H](n1cnc3c(NC(C4CCCC4)C4CCCC4)nc(Cl)cc31)[C@H](O)[C@@H]2O  Ki (Beta-3 adrenergic receptor (ADRB3, Homo sapiens, UniProt P13945); cell-free assay; radioligand): 4.7 µM
CCCCN1CCCn2c1nc1c2c(=O)n(C)c(=O)n1C  Ki (ADORA2B; ligand displacement; radioligand; cell membranes): > 10 µM
Cc1c(-c2ccccc2)oc2c(C(=O)OCCN3CCCCC3)cccc2c1=O  Ki (HTR4; cell-free assay; radioligand; cell membranes): > 10 µM
COc1ccc(CCCn2ncc3c2nc(N)n2nc(-c4ccco4)nc32)cc1  Ki (Adenosine receptor A1 (Mus musculus, UniProt Q60612); ligand displacement; radioligand; cell membranes): 0.765 µM
CC(C)N1CCCn2c1nc1c2c(=O)n(C)c(=O)n1C  Ki (ADORA2B; ligand displacement; radioligand; cell membranes): > 10 µM
CCCCN1CCC(COC(=O)c2ccc(N)c(OCF)c2)CC1  Ki (HTR4; ligand displacement; radioligand): 0.0008 µM
CCCC(C)N1CCCn2c1nc1c2c(=O)n(C)c(=O)n1C (stereo not shown)  Ki (ADORA2B; ligand displacement; radioligand; cell membranes): > 10 µM
N=C(N)N1CCC[C@H]1c1nc(-c2ccc(CCC3CCCCC3)c(C(F)(F)F)c2)no1  Ki (Sphingosine kinase 2 (Sphk2, Mus musculus, UniProt Q9JIA7); enzyme activity; inhibitor): 0.11 µM
C[C@H]1CN(C2COC2)CCN1c1ccc(Nc2cc(-c3ccnc(N4CCn5c(cc6c5CC(C)(C)C6)C4=O)c3CO)cn(C)c2=O)nc1  Ki (Solute carrier organic anion transporter family member 1B1 (SLCO1B1, Homo sapiens, UniProt Q9Y6L6); transporter uptake; inhibitor; HEK293): 1.94 µM
C=CCN1CCCn2c1nc1c2c(=O)n(C)c(=O)n1C  Ki (ADORA2B; ligand displacement; radioligand; cell membranes): > 10 µM
